Series [1] deals with Plasmodium berghei. The experiment in a line: microbe, parasite or virus in culture. The class given is functional, organism-based. Particulars: HepG2.
Series [2] concerns Plasmodium falciparum. In words: Antimalarial activity against Plasmodium falciparum infected in human erythrocytes after 72 hrs. The class given is functional, organism-based.
A short description of series [3]: Selectivity index, ratio of IC50 for human mammalian cells to IC50 for Plasmodium falciparum. The class given is toxicity. Particulars: mammalian cells (cell line not named), read-out: Ratio IC50. In short, it runs like this: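 Ratio of HepG2 IC50 to P. falciparum 3D7 IC50. HepG2 toxicity assay: uninfected HepG2-A16-CD81EGFP cells treated as in the liver-stage assay, with medium instead of sporozoites, for 48 h. ATP measured by luminescence vs DMSO-treated cells. IC50 by four-parameter regression.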

A short description of series [4]: Cytotoxicity against human mammalian cells after 72 to 96 hrs by MTT assay. The format is cell-based.
The test system of series [5] is RAW. The experiment in a line: Cytotoxicity against mouse RAW cells by MTT assay. The class given is cell-based.
Series [6] is described as follows: Selectivity index, ratio of IC50 for mouse RAW cells to IC50 for Plasmodium falciparum. Particulars: read-out: Ratio IC50. The format is toxicity, cell-based.

For two compounds, IC50 and selectivity ratio results are on record in ChEMBL document CHEMBL3286295, “Discovery of HDAC inhibitors with potent activity against multiple malaria parasite life cycle stages” (Eur J Med Chem, 2014).

The term IC50 denotes the concentration that gives 50% inhibition. A low value points to higher potency.

Regarding `CCCCc1nc2cc(/C=C/C(=O)NO)ccc2n1CCN(CC)CC` [PRACINOSTAT], the values for the IC50 in series [1], in series [2] and in series [4] were 150 nM, 80 nM and more than 800 nM, respectively. Further, the selectivity ratio in series [3] was more than 4.
The compound `Nc1cccc(-c2csc(NC(=O)CCCCCCC(=O)NO)n2)c1` displayed an IC50 in series [5] of 600 nM. The selectivity ratio in series [6] stood at 333.
